Key:
[1] = target: Serine/threonine-protein kinase SBK1 (Homo sapiens) (UniProt Q52WX2); assay: Inhibition of wild-type human partial length SBK1 (P23 to P348 residues) expressed in HEK293 cells assessed as residual activity at 1000 nM after 30 mins by Kinomescan method relative to control; type: cell-based
[2] = target: Serine/threonine-protein kinase SIK1 (Homo sapiens) (UniProt P57059); assay: Inhibition of wild-type human partial length SIK (M1 to Y304 residues) expressed in Escherichia coli BL21 assessed as residual activity at 1000 nM after 30 mins by Kinomescan method relative to control
[3] = Antiproliferative activity against human FGFR2-amplified SUM52 cells after 5 days by SRB assay; conditions: SUM52, 120 h
[4] = target: Tyrosine-protein kinase JAK3 (Homo sapiens) (UniProt P52333); assay: Inhibition of wild-type human partial length JAK3 JH1 catalytic domain (I781 to S1124 residues) expressed in HEK293 cells assessed as residual activity at 1000 nM after 30 mins by Kinomescan method relative to control; type: cell-based
[5] = target: Serine/threonine-protein kinase 36 (Homo sapiens) (UniProt Q9NRP7); assay: Inhibition of wild-type human partial length STK36 (M1 to T271 residues) expressed in Escherichia coli BL21 assessed as residual activity at 1000 nM after 30 mins by Kinomescan method relative to control
Sequence of Serine/threonine-protein kinase 36 (Homo sapiens) (Q9NRP7 whole entry, the tested form may be a part): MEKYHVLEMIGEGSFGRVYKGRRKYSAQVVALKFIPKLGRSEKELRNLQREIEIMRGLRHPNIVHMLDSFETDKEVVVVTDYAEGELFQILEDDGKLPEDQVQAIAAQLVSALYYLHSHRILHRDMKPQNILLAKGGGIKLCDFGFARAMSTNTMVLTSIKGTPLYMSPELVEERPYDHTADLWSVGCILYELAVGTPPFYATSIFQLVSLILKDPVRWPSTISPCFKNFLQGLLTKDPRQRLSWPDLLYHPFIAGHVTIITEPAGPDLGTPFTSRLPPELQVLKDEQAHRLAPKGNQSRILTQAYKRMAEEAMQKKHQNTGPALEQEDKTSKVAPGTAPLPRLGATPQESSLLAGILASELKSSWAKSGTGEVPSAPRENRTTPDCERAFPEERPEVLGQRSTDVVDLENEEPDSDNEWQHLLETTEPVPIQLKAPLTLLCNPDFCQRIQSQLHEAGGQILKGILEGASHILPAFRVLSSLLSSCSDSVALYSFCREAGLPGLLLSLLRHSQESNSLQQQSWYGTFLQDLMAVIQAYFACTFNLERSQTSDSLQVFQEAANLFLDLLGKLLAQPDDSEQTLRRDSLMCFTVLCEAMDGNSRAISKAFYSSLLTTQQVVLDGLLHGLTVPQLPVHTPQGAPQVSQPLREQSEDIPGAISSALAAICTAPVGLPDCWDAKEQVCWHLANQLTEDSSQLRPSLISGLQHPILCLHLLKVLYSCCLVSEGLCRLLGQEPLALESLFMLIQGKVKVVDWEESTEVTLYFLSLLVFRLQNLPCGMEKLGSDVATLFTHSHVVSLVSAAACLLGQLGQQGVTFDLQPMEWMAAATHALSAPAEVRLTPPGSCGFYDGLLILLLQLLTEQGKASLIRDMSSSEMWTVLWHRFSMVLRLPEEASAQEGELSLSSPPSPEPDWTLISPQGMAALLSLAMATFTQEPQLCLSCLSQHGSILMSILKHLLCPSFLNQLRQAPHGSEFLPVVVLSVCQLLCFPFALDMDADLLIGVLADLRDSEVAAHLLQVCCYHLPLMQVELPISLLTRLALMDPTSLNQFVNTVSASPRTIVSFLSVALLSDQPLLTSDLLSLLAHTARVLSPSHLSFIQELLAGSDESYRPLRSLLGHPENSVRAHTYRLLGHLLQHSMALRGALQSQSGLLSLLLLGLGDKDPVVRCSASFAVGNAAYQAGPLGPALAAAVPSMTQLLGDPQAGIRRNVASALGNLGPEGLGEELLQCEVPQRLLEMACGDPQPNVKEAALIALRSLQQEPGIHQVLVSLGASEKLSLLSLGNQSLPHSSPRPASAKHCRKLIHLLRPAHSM

[6] = target: Serine/threonine-protein kinase 17A (Homo sapiens) (UniProt Q9UEE5); assay: Inhibition of wild-type human partial length DRAK1 (R32 to E363 residues) expressed in Escherichia coli BL21 assessed as residual activity at 1000 nM after 30 mins by Kinomescan method relative to control
[7] = target: Ribosomal protein S6 kinase alpha-2 (Homo sapiens) (UniProt Q15349); assay: Inhibition of wild-type human partial length C-terminal RSK2 kinase domain 2 (V402 to S715 residues) expressed in HEK293 cells assessed as residual activity at 1000 nM after 30 mins by Kinomescan method relative to control; type: cell-based
[8] = target: Epithelial discoidin domain-containing receptor 1 (Homo sapiens) (UniProt Q08345); assay: Inhibition of wild-type human partial length DDR1 (R565 to V876 residues) expressed in Escherichia coli BL21 assessed as residual activity at 1000 nM after 30 mins by Kinomescan method relative to control
Sequence of Epithelial discoidin domain-containing receptor 1 (Homo sapiens) (Q08345 whole entry, the tested form may be a part): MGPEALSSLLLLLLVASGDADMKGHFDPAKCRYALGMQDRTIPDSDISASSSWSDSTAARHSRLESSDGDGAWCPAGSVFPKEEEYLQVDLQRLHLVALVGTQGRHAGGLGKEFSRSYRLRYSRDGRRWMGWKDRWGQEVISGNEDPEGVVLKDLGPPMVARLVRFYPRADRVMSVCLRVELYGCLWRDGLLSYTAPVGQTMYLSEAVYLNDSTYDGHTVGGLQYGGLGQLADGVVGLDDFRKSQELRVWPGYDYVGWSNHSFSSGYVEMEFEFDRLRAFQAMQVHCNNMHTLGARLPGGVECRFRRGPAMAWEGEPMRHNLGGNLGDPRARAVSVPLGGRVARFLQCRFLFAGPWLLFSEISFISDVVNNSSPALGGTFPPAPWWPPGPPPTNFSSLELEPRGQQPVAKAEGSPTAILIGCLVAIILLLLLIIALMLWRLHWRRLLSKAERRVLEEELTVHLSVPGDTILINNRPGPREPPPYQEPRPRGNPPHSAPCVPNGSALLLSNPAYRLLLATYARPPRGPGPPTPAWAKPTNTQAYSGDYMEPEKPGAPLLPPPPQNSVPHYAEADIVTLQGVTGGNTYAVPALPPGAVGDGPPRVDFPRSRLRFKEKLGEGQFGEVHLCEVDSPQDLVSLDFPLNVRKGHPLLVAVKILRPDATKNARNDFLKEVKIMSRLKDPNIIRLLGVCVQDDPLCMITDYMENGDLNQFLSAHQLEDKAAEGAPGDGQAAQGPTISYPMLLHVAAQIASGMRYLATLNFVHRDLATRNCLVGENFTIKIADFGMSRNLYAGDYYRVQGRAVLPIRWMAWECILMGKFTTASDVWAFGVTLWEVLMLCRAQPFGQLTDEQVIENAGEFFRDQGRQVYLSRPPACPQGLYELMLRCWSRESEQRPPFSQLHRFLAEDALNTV

[9] = tested on: Receptor-type tyrosine-protein kinase FLT3 (Homo sapiens), P36888 [D835Y]; assay: Inhibition of human partial length FLT3 D835Y mutant (Q580 to Y969 residues) expressed in Escherichia coli BL21 assessed as residual activity at 1000 nM after 30 mins by Kinomescan method relative to control
Outline: (§1)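 KINOMEscan binding panel of 456 kinases, with the test compound at a single concentration of 1 µM. Read-out is Percent Control.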

[10] = target: Non-receptor tyrosine-protein kinase TNK1 (Homo sapiens) (UniProt Q13470); assay: Inhibition of wild-type human full length TNK1 (M1 to P661 residues) expressed in Escherichia coli BL21 assessed as residual activity at 1000 nM after 30 mins by Kinomescan method relative to control
[11] = target: Mitogen-activated protein kinase kinase kinase 13 (Homo sapiens) (UniProt O43283); assay: Inhibition of wild-type human full length LZK (M1 to W966 residues) expressed in HEK293 cells assessed as residual activity at 1000 nM after 30 mins by Kinomescan method relative to control; type: cell-based
Outline: (§2)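 Single-concentration screen at 1 µM across a 456-kinase KINOMEscan panel. The read-out is Percent Control for each kinase.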

[12] = target: Megakaryocyte-associated tyrosine-protein kinase (Homo sapiens) (UniProt P42679); assay: Inhibition of wild-type human full length CTK (M43 to P508 residues) expressed in HEK293 cells assessed as residual activity at 1000 nM after 30 mins by Kinomescan method relative to control; type: cell-based; outline: as §2
[13] = target: Tyrosine-protein kinase ITK/TSK (Homo sapiens) (UniProt Q08881); assay: Inhibition of wild-type human partial length ITK (R335 to L620 residues) expressed in Escherichia coli BL21 assessed as residual activity at 1000 nM after 30 mins by Kinomescan method relative to control
[14] = target: Focal adhesion kinase 1 (Homo sapiens) (UniProt Q05397); assay: Inhibition of wild-type human partial length FAK (D402 to R696 residues) expressed in Escherichia coli BL21 assessed as residual activity at 1000 nM after 30 mins by Kinomescan method relative to control
[15] = target: Calcium/calmodulin-dependent protein kinase type II subunit alpha (Homo sapiens) (UniProt Q9UQM7); assay: Inhibition of wild-type human partial length CAMK2A (M1 to K328 residues) expressed in Escherichia coli BL21 assessed as residual activity at 1000 nM after 30 mins by Kinomescan method relative to control
[16] = target: Phosphatidylinositol 5-phosphate 4-kinase type-2 gamma (Homo sapiens) (UniProt Q8TBX8); assay: Inhibition of wild-type human partial length PIP5K2C (M1 to A421 residues) expressed in HEK293 cells assessed as residual activity at 1000 nM after 30 mins by Kinomescan method relative to control; type: cell-based
[17] = target: Ephrin type-B receptor 1 (Homo sapiens) (UniProt P54762); assay: Inhibition of wild-type human partial length EPHB1 (P589 to T911 residues) expressed in Escherichia coli BL21 assessed as residual activity at 1000 nM after 30 mins by Kinomescan method relative to control
[18] = target: Mitogen-activated protein kinase kinase kinase 9 (Homo sapiens) (UniProt P80192); assay: Inhibition of wild-type human partial length MLK1 (V88 to W426 residues) expressed in Escherichia coli BL21 assessed as residual activity at 1000 nM after 30 mins by Kinomescan method relative to control
[19] = target: RAC-gamma serine/threonine-protein kinase (Homo sapiens) (UniProt Q9Y243); assay: Inhibition of wild-type human partial length AKT3 expressed in Escherichia coli BL21 assessed as residual activity at 1000 nM after 30 mins by Kinomescan method relative to control
[20] = tested on: Tyrosine-protein kinase ABL1 (Homo sapiens), P00519 [H396P]; assay: Inhibition of human non-phosphorylated ABL1 H396P mutant (S229 to K512 residues) expressed in HEK293 cells assessed as residual activity at 1000 nM after 30 mins by Kinomescan method relative to control; type: cell-based; outline: as §1
[21] = target: Bone morphogenetic protein receptor type-1B (Homo sapiens) (UniProt O00238); assay: Inhibition of wild-type human partial length BMPR1B (D178 to L502 residues) expressed in HEK293 cells assessed as residual activity at 1000 nM after 30 mins by Kinomescan method relative to control; type: cell-based
Sequence of Bone morphogenetic protein receptor type-1B (Homo sapiens) (O00238 whole entry, the tested form may be a part): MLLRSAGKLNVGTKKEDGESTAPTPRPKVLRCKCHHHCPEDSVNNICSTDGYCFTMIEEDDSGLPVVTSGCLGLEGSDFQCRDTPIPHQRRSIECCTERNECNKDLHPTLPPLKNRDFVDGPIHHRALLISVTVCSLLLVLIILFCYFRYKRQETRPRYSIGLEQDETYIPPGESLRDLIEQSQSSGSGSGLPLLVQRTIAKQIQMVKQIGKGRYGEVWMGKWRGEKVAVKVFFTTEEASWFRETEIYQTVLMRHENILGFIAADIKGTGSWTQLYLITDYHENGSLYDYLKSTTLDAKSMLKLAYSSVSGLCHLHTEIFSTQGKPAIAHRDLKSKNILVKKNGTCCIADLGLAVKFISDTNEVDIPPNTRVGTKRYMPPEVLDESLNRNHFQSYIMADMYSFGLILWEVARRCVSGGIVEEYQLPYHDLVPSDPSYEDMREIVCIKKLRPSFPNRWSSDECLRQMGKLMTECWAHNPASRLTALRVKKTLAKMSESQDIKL

[22] = target: Rho-associated protein kinase 2 (Homo sapiens) (UniProt O75116); assay: Inhibition of wild-type human partial length ROCK2 (M1 to T431 residues) expressed in HEK293 cells assessed as residual activity at 1000 nM after 30 mins by Kinomescan method relative to control; type: cell-based
Sequence of Rho-associated protein kinase 2 (Homo sapiens) (O75116 whole entry, looked up, the tested form may be a part): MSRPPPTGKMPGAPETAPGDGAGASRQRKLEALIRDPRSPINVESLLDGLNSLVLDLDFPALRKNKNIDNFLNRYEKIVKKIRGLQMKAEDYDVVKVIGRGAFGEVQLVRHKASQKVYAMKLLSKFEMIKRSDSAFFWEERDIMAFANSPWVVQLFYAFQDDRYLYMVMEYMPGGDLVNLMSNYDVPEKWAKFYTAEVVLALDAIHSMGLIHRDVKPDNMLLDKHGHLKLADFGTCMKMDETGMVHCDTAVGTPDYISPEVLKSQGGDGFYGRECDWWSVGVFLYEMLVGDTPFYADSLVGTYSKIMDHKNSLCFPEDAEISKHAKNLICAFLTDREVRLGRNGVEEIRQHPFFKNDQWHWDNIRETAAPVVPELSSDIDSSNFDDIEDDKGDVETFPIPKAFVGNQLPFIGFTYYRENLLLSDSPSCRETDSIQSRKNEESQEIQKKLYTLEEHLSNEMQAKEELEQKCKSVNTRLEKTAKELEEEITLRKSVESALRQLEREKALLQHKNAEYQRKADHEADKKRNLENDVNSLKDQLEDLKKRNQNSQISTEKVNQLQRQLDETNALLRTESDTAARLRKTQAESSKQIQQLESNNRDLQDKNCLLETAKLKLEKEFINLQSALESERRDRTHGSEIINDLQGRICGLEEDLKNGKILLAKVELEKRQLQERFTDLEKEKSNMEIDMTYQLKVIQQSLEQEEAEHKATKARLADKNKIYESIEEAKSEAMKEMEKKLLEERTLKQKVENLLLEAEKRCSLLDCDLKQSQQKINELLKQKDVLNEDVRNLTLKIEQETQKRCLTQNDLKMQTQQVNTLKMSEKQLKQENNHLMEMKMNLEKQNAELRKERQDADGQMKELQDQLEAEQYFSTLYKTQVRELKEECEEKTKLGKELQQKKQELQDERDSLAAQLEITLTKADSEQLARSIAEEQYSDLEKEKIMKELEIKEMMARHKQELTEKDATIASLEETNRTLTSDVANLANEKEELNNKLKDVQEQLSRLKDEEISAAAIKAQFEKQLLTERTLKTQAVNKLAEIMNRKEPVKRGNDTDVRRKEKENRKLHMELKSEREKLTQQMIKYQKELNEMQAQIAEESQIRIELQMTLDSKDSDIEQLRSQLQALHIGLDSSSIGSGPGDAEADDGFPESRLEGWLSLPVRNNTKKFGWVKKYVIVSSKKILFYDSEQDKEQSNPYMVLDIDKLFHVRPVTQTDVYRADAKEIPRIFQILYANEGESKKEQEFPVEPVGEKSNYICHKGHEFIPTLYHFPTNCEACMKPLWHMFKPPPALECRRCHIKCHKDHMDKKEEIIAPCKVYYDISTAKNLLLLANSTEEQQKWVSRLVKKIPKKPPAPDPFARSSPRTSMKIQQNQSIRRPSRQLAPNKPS

[23] = target: SRSF protein kinase 2 (Homo sapiens) (UniProt P78362); assay: Inhibition of wild-type human full length SRPK2 (M1 to S686 residues) expressed in Escherichia coli BL21 assessed as residual activity at 1000 nM after 30 mins by Kinomescan method relative to control
Sequence of SRSF protein kinase 2 (Homo sapiens) (P78362 whole entry, looked up, the tested form may be a part): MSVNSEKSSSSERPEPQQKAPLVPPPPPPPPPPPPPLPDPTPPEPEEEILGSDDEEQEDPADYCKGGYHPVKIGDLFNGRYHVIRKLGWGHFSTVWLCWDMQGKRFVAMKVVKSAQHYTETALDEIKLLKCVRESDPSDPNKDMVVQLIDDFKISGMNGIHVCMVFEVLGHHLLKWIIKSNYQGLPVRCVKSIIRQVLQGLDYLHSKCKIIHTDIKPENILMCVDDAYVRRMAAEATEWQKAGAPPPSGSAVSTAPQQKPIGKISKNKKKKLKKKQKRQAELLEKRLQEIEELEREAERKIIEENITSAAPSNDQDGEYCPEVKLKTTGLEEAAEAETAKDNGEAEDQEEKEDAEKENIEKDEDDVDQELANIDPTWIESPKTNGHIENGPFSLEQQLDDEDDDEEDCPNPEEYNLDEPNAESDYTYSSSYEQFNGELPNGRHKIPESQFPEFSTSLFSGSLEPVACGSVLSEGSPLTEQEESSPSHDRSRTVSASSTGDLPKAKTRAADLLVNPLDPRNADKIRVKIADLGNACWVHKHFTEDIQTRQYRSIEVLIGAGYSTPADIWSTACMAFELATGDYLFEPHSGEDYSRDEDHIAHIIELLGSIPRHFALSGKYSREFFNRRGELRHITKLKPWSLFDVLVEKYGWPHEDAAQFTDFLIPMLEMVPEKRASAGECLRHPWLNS

SMILES: COc1cc(OC)c(Cl)c(N2Cc3cnc(Nc4ccc(F)cc4)nc3N(C3CCN(C(=O)/C=C/CN(C)C)CC3)C2=O)c1Cl
- Activity [1]: 90%
- Activity [2]: 19%
- IC50 [3]: 0.77 nM
- Activity [4]: 98%
- Activity [5]: 100%
- Activity [6]: 96%
- Activity [7]: 96%
- Activity [8]: 7%
- Activity [9]: 83%
- Activity [10]: 93%
- Activity [11]: 100%
- Activity [12]: 100%
- Activity [13]: 100%
- Activity [14]: 78%
- Activity [15]: 100%
- Activity [16]: 6.3%
- Activity [17]: 100%
- Activity [18]: 97%
- Activity [19]: 96%
- Activity [20]: 31%
- Activity [21]: 97%
- Activity [22]: 100%
- Activity [23]: 91%

Source: ChEMBL document CHEMBL4043093, “2-Oxo-3, 4-dihydropyrimido[4, 5-d]pyrimidinyl derivatives as new irreversible pan fibroblast growth factor receptor (FGFR) inhibitors” (Eur J Med Chem, 2017)
